Screening results as filed in PubChem BioAssay.
FXIa inh: factor XIa (human) inhibition; P03951; purified FXIa, Boc-Glu-Ala-Arg-AMC fluorogenic substrate; inhibition, % at 5 µM; 220,000 compounds, 0.14% hits;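 active = inhibition of at least 40%; inactive = inhibition below 40%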;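 also: fluorescence of freed AMC excited at 355 nm; 0% = enzyme without compound and 100% = no enzyme blank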
Calpain2 inh: blocks pig calpain II enzyme activity | 220,000 compounds, 0.37% hits | purified calpain II, fluorogenic peptide substrate, 30 min | inhibition, % at 16 µM;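 active = inhibition above about 50%, limit read from the data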
hK5 inh: kallikrein 5 (human) inhibition; 210,000 compounds, 0.59% hits; Q9Y337; recombinant hK5, fluorogenic AMC substrate cleavage; inhibition, % at 5 µM;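 active = inhibition of 40% or more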;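 also: 0% = enzyme controls without compound and 100% = no-enzyme blanks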
thrombin 1536: blocks human thrombin protease activity | alpha-thrombin, Boc-VPR-AMC fluorogenic substrate cleavage | inhibition, % at 5 µM | 220,000 compounds, 0.26% hits | AID 1046;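 active = inhibition at or above 40%; inactive = inhibition below 40%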;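 also: 0% = enzyme with no compound and 100% = wells without enzyme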
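Material: Human alpha-thrombin protein | Buffer or medium: pH 7.5 Tris-saline with Tween 20 | Reagent: Boc-VPR-AMC substrate, 15 µM final | Schedule: Reaction at ambient temperature | Detection: AMC fluorescence at 355 nm excitation and 460 nm emission | Evaluation: Percent inhibition scaled between no-compound controls and no-enzyme blanks | Controls: no-compound enzyme wells and no-enzyme blanks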
FXIIa inh: factor XIIa (human) inhibition; P00748; purified FXIIa, Boc-QGR-AMC fluorogenic substrate, 2 h; inhibition, % at 5 µM; 220,000 compounds, 0.3% hits; in the data active = inhibition above about 40%;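 also: 0% = enzyme with no compound and 100% = blank without enzyme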
Target sequence (P00748 20-372 limits assumed): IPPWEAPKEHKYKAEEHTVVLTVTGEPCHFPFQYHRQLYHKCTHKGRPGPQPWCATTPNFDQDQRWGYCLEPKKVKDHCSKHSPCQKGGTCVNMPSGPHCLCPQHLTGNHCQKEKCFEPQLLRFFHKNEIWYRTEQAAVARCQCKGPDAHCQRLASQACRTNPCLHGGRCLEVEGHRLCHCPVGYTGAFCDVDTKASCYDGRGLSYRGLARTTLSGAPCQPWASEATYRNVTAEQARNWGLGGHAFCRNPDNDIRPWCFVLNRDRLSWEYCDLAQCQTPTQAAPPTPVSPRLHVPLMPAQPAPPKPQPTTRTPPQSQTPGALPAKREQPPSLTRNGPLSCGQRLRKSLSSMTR
Target sequence (P00748 373-615 limits assumed): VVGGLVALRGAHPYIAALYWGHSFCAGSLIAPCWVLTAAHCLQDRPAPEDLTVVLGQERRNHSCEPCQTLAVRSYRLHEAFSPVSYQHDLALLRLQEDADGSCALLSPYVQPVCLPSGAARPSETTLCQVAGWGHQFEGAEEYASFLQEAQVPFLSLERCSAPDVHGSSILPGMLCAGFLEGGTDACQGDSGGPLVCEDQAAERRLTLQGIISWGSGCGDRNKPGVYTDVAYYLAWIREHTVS
* marks the source's active call; other numbers are inactive results; / = not tested or not shown. In the library only some 1.4% were active in any assay of this set; here they are far more common.

SMILES	FXIa inh	Calpain2 inh	hK5 inh	thrombin 1536	FXIIa inh
O=C1CC(c2ccccc2)Cc2nc(N3CCc4ccccc4C3)ncc21 (centres undefined)	0.1	54.5*	-12.6	0.2	12.5
CC(C)CCNC(=O)[C@H](CC(C)C)NC(=O)[C@H]1O[C@@H]1C(=O)O	-3.7	100.0*	-14.3	-5.0	4.1
Clc1cccc(CN2CCN(Cc3nc(CCc4ccccc4)no3)CC2)c1	3.9	4.8	/	1.2	7.7
CC(C)c1cc(C(=O)Nc2cccnc2)no1	5.6	7.6	44.7*	13.8	21.4
O=c1cc(CSc2nnc(COc3cccc4ccccc34)o2)c2ccccc2[nH]1	-0.2	21.4	2.8	0.7	6.0
COC(=O)c1ccc(C)c(N(CCO)CCO)c1	4.3	9.3	56.5*	24.4	9.7
N=c1n(Cc2ccccc2)c2ccccc2n1CC(O)COc1ccc(Cl)cc1Cl (centres undefined)	0.4	52.0*	3.9	-2.7	10.7
O=C(O/N=C/c1ccc2c(c1)OCO2)c1ccc([N+](=O)[O-])cc1	-1.9	70.0*	-2.9	-6.8	13.3
O=C(O)CN(C1CCCCC1)S(=O)(=O)c1ccc(F)cc1	5.6	5.6	0.4	-3.3	12.2
O=C(NCc1cccnc1)c1ccccc1CCc1ccccc1	-0.8	50.0*	2.3	-0.2	8.4
CCCCOc1ccc(CSCCNC(=S)Nc2ccccc2)cc1	-1.0	3.4	-5.0	-7.2	6.9
CCOC(=O)Nc1c(O)ccc2oc(C)c(-c3ccccc3)c12	7.0	22.8	84.1*	19.7	20.1
O=C1c2ccccc2C(=O)N1CCCCN(C(=O)c1cc([N+](=O)[O-])ccc1Cl)c1ccc(Cl)cc1	14.8	28.2	26.2	1.4	19.9
Cc1ccc(NC(=O)CCSCCc2ccccn2)cc1	-0.9	-13.2	/	1.1	6.4
Cc1c(Cl)cccc1NC(=S)N1CCN(S(=O)(=O)c2cccs2)CC1	0.7	10.3	0.5	-10.7	8.8
CC(NCc1ccc(F)cc1)C(=O)Nc1cc(S(=O)(=O)N2CCCCC2)ccc1Cl (centres undefined)	-0.9	23.1	5.5	0.1	6.2
CCn1cc(C(=O)NCc2ccco2)c(=O)c2cc(S(=O)(=O)N3CCCCCC3)ccc21	-1.8	35.6	-4.0	40.8*	15.9
O=C(CSc1nc2ccccc2c(=O)n1-c1ccccc1)N1CCc2ccccc21	9.9	68.2*	-5.8	-6.3	15.2
O=C1c2ccccc2C(=O)N1CSc1nnnn1-c1ccccc1	10.7	-0.6	1.6	-5.2	9.2
O=C(/C=C/c1ccc([N+](=O)[O-])cc1)NCCSc1ccccc1	0.8	56.6*	-16.9	-5.6	4.4
O=C(O)CCC(=O)NCc1c(Cl)cccc1Sc1ccc(Cl)cc1	-9.9	2.8	-11.5	-3.9	1.1
COc1cc(C2NC(=O)NC3=C2C(=O)OC3)cc(OC)c1OC (centres undefined)	-1.8	-29.3	-2.5	-2.7	5.6
CCCCCc1ccc(OCCCC[n+]2ccc(C)cc2)c(CCCCC)c1	2.6	8.1	40.4*	9.0	10.9
CCN(CCNS(=O)(=O)c1ccc2c(c1)oc(=O)n2C)c1ccccc1	-2.2	16.7	42.0*	-4.7	5.7
O=Cc1cn(-c2ccc(F)cc2)c2ccccc12	18.1	24.2	42.1*	21.0	13.6
SMILES	FXIa inh	Calpain2 inh	hK5 inh	thrombin 1536	FXIIa inh
CCC(=O)Nc1cc2c(cc1C(=O)c1ccccc1)OCCO2	-3.6	-6.6	-5.5	-5.8	1.9
COc1ccc(Cl)cc1N1C(=N)SCC1=O	2.6	-14.9	2.8	-5.0	6.2
COc1ccc(C2C=C(c3ccc(Br)cc3)Nc3nc(N4C(=O)CCC4=O)nn32)cc1 (centres undefined)	-2.7	-400.9	-84.7	53.0*	13.0
Cc1nn(-c2ccccc2)c(C)c1NC(=O)c1cccs1	7.0	10.2	49.8*	15.8	12.1
CCOc1ccccc1C(=O)Nc1nnc(SCC(=O)N2CCOCC2)s1	31.7	9.3	42.8*	54.5*	25.1
CC(C)(C)C(=O)NC1CCN(S(=O)(=O)c2ccc(C(F)(F)F)cc2)CC1	2.0	-20.4	6.1	-0.2	13.4
Cc1nn(C)c(C)c1/C=C(/C(=O)C(C)(C)C)n1cncn1	-1.6	8.6	-1.2	-2.6	3.3
N=c1c(C(=O)NCc2ccco2)cc2c(=O)n3ccccc3nc2n1CCc1ccccc1	5.6	-284.3	-26.7	0.5	7.8
